Laboratory results reported in ChEMBL document CHEMBL3769358, “Arylboronic acids as dual-action FAAH and TRPV1 ligands” (Bioorg Med Chem Lett, 2016).

Legend:
[1] = biological target: T1, Fatty-acid amide hydrolase 1 (Rattus norvegicus, UniProt P97612); assay: Inhibition of rat brain FAAH assessed as hydrolysis of [14C]AEA to [14C]Ethanolamine incubated for 30 mins by scintillation counting method
T1 sequence (P97612 whole entry): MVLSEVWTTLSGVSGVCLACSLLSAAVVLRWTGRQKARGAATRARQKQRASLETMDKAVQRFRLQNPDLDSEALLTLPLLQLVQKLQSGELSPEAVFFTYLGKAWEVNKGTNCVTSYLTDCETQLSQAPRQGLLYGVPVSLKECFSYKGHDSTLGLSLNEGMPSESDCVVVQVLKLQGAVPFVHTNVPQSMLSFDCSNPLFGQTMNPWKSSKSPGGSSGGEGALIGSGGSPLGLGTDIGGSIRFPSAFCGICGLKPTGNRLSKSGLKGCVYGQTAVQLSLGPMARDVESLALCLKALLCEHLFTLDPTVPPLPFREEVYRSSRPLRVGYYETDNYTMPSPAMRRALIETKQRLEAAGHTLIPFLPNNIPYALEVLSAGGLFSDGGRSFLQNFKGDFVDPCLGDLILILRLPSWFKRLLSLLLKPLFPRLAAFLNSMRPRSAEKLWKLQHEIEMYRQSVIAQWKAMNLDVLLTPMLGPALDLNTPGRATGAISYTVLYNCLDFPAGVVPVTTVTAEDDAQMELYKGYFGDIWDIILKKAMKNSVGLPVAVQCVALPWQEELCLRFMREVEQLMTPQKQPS

[2] = biological target: T2, Transient receptor potential cation channel subfamily V member 1 (Homo sapiens, UniProt Q8NER1); assay: Agonist activity at recombinant human TRPV1 channel expressed in HEK293 cells assessed as increase in intracellular Ca2+ concentration by Fluo-4-AM dye based spectrofluorimetry relative to ionomycin; type: cell-based
How it was run: (§1)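 HEK293 cells stably expressing human TRPV1, grown in MEM with non-essential amino acids, 10% FBS and 2 mM glutamine at 37 °C, 5% CO2. Cells loaded 1 h at room temperature with Fluo-4-AM (4 µM), washed into Tyrode's buffer pH 7.4, about 100,000 cells per stirred cuvette. Fluorescence (ex 488/em 516 nm) read at 25 °C. Efficacy normalised to 4 µM ionomycin, with wild-type HEK293 response subtracted when significant. EC50 from GraphPad; n = 4.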

[3] = biological target: T2, Transient receptor potential cation channel subfamily V member 1; assay: Antagonist activity at recombinant human TRPV1 channel expressed in HEK293 cells assessed as inhibition of capsiacin-induced Ca2+ flux preincubated for 5 mins followed by capsiacin challenge by Fluo-4-AM dye based spectrofluorimetry; type: cell-based
How it was run: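 Fluo-4-loaded HEK293 cells stably expressing human TRPV1, in Tyrode's buffer pH 7.4, read at 25 °C (ex 488/em 516 nm). Test compound added to the cuvette 5 min before 0.1 µM capsaicin. IC50 taken as half-maximal inhibition of capsaicin-induced [Ca2+]i rise, calculated in GraphPad; mean of n = 4.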

[4] = biological target: T2, Transient receptor potential cation channel subfamily V member 1; assay: Agonist activity at recombinant human TRPV1 channel expressed in HEK293 cells assessed as increase in intracellular Ca2+ concentration by Fluo-4-AM dye based spectrofluorimetry; type: cell-based; how it was run: as §1
[5] = biological target: T2, Transient receptor potential cation channel subfamily V member 1; assay: Antagonist activity at recombinant human TRPV1 channel expressed in HEK293 cells assessed as inhibition of capsiacin-induced Ca2+ flux by Fluo-4 dye based spectrofluorimetry assay

T2 sequence (Q8NER1 whole entry): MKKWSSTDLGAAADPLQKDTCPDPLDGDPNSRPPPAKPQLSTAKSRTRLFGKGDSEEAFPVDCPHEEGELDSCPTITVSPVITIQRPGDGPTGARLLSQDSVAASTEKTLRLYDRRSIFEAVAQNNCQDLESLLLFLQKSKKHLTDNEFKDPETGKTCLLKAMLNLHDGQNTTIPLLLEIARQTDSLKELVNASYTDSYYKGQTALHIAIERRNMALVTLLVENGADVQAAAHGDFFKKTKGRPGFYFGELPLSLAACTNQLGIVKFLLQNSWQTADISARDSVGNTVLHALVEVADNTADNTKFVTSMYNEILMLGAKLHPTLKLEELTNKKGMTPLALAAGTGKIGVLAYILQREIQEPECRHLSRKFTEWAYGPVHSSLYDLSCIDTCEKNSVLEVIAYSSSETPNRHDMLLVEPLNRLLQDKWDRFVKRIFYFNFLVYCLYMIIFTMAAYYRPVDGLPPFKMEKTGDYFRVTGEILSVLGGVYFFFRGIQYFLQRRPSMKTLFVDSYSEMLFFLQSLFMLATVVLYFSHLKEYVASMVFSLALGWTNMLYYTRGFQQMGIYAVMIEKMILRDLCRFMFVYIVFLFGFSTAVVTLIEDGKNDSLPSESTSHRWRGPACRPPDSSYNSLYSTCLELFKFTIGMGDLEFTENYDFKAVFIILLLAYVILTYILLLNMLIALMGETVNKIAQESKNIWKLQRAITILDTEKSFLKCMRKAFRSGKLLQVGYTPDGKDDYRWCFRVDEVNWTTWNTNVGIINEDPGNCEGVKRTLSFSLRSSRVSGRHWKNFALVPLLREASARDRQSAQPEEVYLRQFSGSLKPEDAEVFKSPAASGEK

Compound: O=C(NCCc1ccc(O)cc1)c1ccc(B(O)O)cc1
- IC50 [1]: > 10 µM
- Efficacy [2]: < 10%
- IC50 [3]: > 10 µM

Compound: O=C(Cc1ccc(-c2ccccc2)cc1)Nc1ccc(B(O)O)cc1
- IC50 [1]: > 10 µM
- Efficacy [2]: < 10%
- IC50 [3]: > 10 µM

Compound: O=C(CCCCCc1ccccc1)NCc1ccc(B(O)O)cc1
- IC50 [1]: 1.08 µM
- EC50 [4]: 1.53 µM
- Efficacy [2]: 41.1%
- IC50 [3]: 2.89 µM

Compound: COc1cc(CNC(=O)CCCCCc2ccccc2)ccc1B(O)O
- IC50 [1]: 1.32 µM
- EC50 [4]: 1.46 µM
- Efficacy [2]: 59.3%
- IC50 [3]: 1.53 µM

Compound: O=C(Cc1ccc(B(O)O)cc1)NCc1ccc(-c2ccccc2)cc1
- IC50 [1]: 0.28 µM
- EC50 [4]: 0.31 µM
- Efficacy [2]: 27.4%
- IC50 [3]: 5.53 µM

Compound: O=C(Cc1ccc(B(O)O)cc1)NCCCCCc1ccccc1
- IC50 [1]: 0.63 µM
- EC50 [4]: 2.25 µM
- Efficacy [2]: 62.8%
- IC50 [3]: 2.53 µM

Compound: O=C(/C=C/c1ccc(Cl)cc1)Nc1cccc(B(O)O)c1
- IC50 [1]: > 10 µM
- Efficacy [2]: < 10%
- IC50 [3]: 0.041 µM

Compound: O=C(Oc1ccc(C(F)(F)F)cc1)N1CCN(c2ncccc2C(F)(F)F)CC1
- Efficacy [2]: < 10%

Compound: O=C(Cc1ccccc1)NCCCCCCCc1ccccc1
- IC50 [1]: > 10 µM
- EC50 [4]: 0.66 µM
- Efficacy [2]: 54.6%
- IC50 [3]: 1.21 µM

Compound: COc1cccc(NC(=O)/C=C/c2ccc(Cl)cc2)c1
- IC50 [5]: 0.27 µM
- IC50 [1]: > 10 µM
- Efficacy [2]: < 10%
- IC50 [3]: 0.19 µM

Compound: O=C(Cc1ccc(B(O)O)cc1)NCc1ccccc1
- IC50 [1]: > 10 µM
- Efficacy [2]: < 10%
- IC50 [3]: > 10 µM

Compound: COc1cc(CNC(=O)CCCCCCCc2ccccc2)ccc1B(O)O
- IC50 [1]: 1.77 µM
- EC50 [4]: 0.051 µM
- Efficacy [2]: 62.5%
- IC50 [3]: 0.034 µM

Compound: O=C(CCCCCc1ccccc1)Nc1ccc(B(O)O)cc1
- IC50 [1]: 0.57 µM
- Efficacy [2]: < 10%
- IC50 [3]: > 10 µM

Compound: CC(C)(C)c1ccc(NC(=O)NCc2ccc(B(O)O)cc2)cc1
- IC50 [1]: 1.99 µM
- Efficacy [2]: < 10%
- IC50 [3]: 4.13 µM

Compound: O=C(NCCCCCc1ccccc1)c1ccc(B(O)O)cc1
- IC50 [1]: 0.18 µM
- Efficacy [2]: < 10%
- IC50 [3]: > 10 µM

Compound: OB(O)c1ccc(-c2ccccc2)cc1 [BIPHENYLBORONIC ACID]
- IC50 [1]: 0.79 µM
- Efficacy [2]: < 10%
- IC50 [3]: > 10 µM

Compound: CC(C)(C)c1ccc(NC(=O)Nc2ccc(B(O)O)cc2)cc1
- IC50 [1]: > 10 µM
- Efficacy [2]: < 10%
- IC50 [3]: 1.95 µM

Compound: CC(C)(C)c1ccc(C(=O)Nc2ccc(B(O)O)cc2)cc1
- IC50 [1]: > 10 µM
- EC50 [4]: 0.52 µM
- Efficacy [2]: 39.3%
- IC50 [3]: 0.78 µM

Compound: O=C(CCCCCCCc1ccccc1)Nc1ccc(B(O)O)cc1
- IC50 [1]: 0.39 µM
- Efficacy [2]: < 10%
- IC50 [3]: > 10 µM

Compound: O=C(NCc1ccc(-c2ccccc2)cc1)c1ccc(B(O)O)cc1
- IC50 [1]: 1.86 µM
- Efficacy [2]: < 10%
- IC50 [3]: > 10 µM

Compound: O=C(Nc1ccc(-c2ccccc2)cc1)c1ccc(B(O)O)cc1
- IC50 [1]: 0.15 µM
- EC50 [4]: 3.97 µM
- Efficacy [2]: 12.5%
- IC50 [3]: > 10 µM

Compound: COc1cc(CNC(=O)Nc2ccc(C(C)(C)C)cc2)ccc1B(O)O
- IC50 [1]: 4.28 µM
- Efficacy [2]: < 10%
- IC50 [3]: 8.11 µM

Compound: O=C(/C=C/c1ccc(Cl)cc1)Nc1ccc(B(O)O)cc1
- IC50 [1]: 0.56 µM
- Efficacy [2]: < 10%
- IC50 [3]: 1.39 µM

Compound: O=C(/C=C/c1ccc(Cl)cc1)NCc1ccc(B(O)O)cc1
- IC50 [1]: 1.51 µM
- Efficacy [2]: < 10%
- IC50 [3]: > 10 µM

Compound: O=C(Cc1ccc(O)cc1)NCCCCCCCc1ccccc1
- EC50 [4]: 0.17 µM
- Efficacy [2]: 64.7%
- IC50 [3]: 0.26 µM

Compound: CCCCC/C=C\C/C=C\C/C=C\C/C=C\CCCC(=O)NCCc1c[nH]c2ccc(O)cc12
- Efficacy [2]: < 10%

Compound: O=C(CCc1ccccc1)NCc1ccc(B(O)O)cc1
- IC50 [1]: > 10 µM
- EC50 [4]: 0.32 µM
- Efficacy [2]: 60.2%
- IC50 [3]: 0.23 µM

Compound: O=C(Cc1ccc(B(O)O)cc1)NCCCCc1ccccc1
- IC50 [1]: 1.17 µM
- EC50 [4]: 1.99 µM
- Efficacy [2]: 44.9%
- IC50 [3]: 2.19 µM

Compound: CCCCCCCC/C=C\CCCCCCCC(=O)NCc1ccc(B(O)O)cc1
- IC50 [1]: > 10 µM
- EC50 [4]: 0.022 µM
- Efficacy [2]: 42.2%
- IC50 [3]: 0.047 µM

Compound: CCCCCCCCCc1ccc(B(O)O)cc1
- IC50 [1]: 2.92 µM
- Efficacy [2]: < 10%
- IC50 [3]: > 10 µM

Compound: CC(C)(C)c1ccc(NC(=O)Cc2ccc(B(O)O)cc2)cc1
- IC50 [1]: > 10 µM
- Efficacy [2]: < 10%
- IC50 [3]: > 10 µM

Compound: O=C(Cc1ccc(B(O)O)cc1)NCCCCCCCc1ccccc1
- IC50 [1]: 0.25 µM
- EC50 [4]: 0.37 µM
- Efficacy [2]: 52.5%
- IC50 [3]: 0.37 µM

Compound: O=C(CCCCCCCc1ccccc1)NCc1ccc(B(O)O)cc1
- IC50 [1]: 0.47 µM
- EC50 [4]: 1 µM
- Efficacy [2]: 54.7%
- IC50 [3]: 0.5 µM

Compound: O=C(NCc1ccccc1)c1ccc(B(O)O)cc1
- IC50 [1]: 2.87 µM
- Efficacy [2]: < 10%
- IC50 [3]: > 10 µM

Compound: CC(C)(C)c1ccc(NC(=O)c2ccc(B(O)O)cc2)cc1
- IC50 [1]: 5.5 µM
- Efficacy [2]: < 10%
- IC50 [3]: 0.75 µM

Compound: O=C(NCc1ccc(B(O)O)cc1)c1ccc(-c2ccccc2)cc1
- IC50 [1]: 0.33 µM
- EC50 [4]: 4.23 µM
- Efficacy [2]: 22%
- IC50 [3]: 7.11 µM

Compound: CCCCCCCC/C=C\CCCCCCCC(=O)NCc1ccc(B(O)O)c(OC)c1
- IC50 [1]: > 10 µM
- EC50 [4]: 0.02 µM
- Efficacy [2]: 49.2%
- IC50 [3]: 0.032 µM

Compound: O=C(NCCCCc1ccccc1)c1ccc(B(O)O)cc1
- IC50 [1]: 0.58 µM
- Efficacy [2]: < 10%
- IC50 [3]: > 10 µM
